Source: ChEMBL document CHEMBL1147346, “Isolation of pseudoprototimosaponin AIII from rhizomes of Anemarrhena asphodeloides and its hypoglycemic activity in streptozotocin-induced diabetic mice” (1993)

Assays:
Mus musculus [1] = assay: Hypoglycemic activity in fasted po dosed streptozotocin-induced diabetic ddY mouse assessed as decrease in blood glucose level after 6 hrs by glucose oxidase method; format: functional; conditions: for ED50: read-out: ID50 (the source's name)
Summary of the method: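 Male ddY mice given streptozotocin 150 mg/kg iv in saline via tail vein, used 1 or 4 weeks later; fasting glucose >150 mg/dl after 13–14 h fast. Graded doses. Percent fall computed from glucose before and after dosing versus 85 mg/dl normal mean. ID50 with 95% confidence limits from dose-inhibition curves; 7–12 mice per point, mean ± SEM.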

Mus musculus [2] = assay: Hypoglycemic activity in fasted alloxan monohydrate-induced diabetic ddY mouse assessed as decrease in blood glucose level at 50 mg/kg, ip after 6 hrs by glucose oxidase method; format: functional; set-up: scale not given: the % may be the effect or the level left; conditions: route intraperitoneal
Summary of the method: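 Male ddY mice given alloxan monohydrate 90 mg/kg iv bolus in saline via tail vein, used 1 or 4 weeks later; fasting glucose >150 mg/dl after 13–14 h fast. Dosed 50 mg/kg ip; saline control. Glucose oxidase read-out. Percent fall = (A − B)/(A − 85) × 100, A and B being glucose before and 6 h after injection. Means ± SEM, n = 5–10.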

Mus musculus [3] = assay: Effect on blood glucose level in fasted ddY mouse at 50 mg/kg, ip after 6 hrs by glucose oxidase method; format: functional, organism-based; set-up: dose 50 mg/kg
Summary of the method: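 Non-diabetic male ddY mice, 7–8 weeks of age (33–41 g), fasted; 50 mg/kg given ip. Blood glucose measured by glucose oxidase on a glucose analyzer.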

Pancreas = assay: Stimulation of immunoreactive insulin release in perfused Wistar rat pancreas at 1 mg/ml for 10 mins by radioimmunoassay; format: functional
Summary of the method: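 Male Wistar rat pancreas (6–7 weeks) perfused via celiac artery with KRB pH 7.4, 0.5% BSA, 2% dextran, 2.8 mM glucose basal, 95% O2/5% CO2. Stimulated with 16.7 mM glucose ± 1 mg/ml test agent for 10 min. Portal vein effluent insulin measured by radioimmunoassay. n = 7.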

SMILES	Activity (Mus musculus [1])	ED50 (Mus musculus [1])	Activity (Mus musculus [2])	Activity (Mus musculus [3])	Activity (Pancreas)
COc1ccc(Cl)cc1C(=O)NCCc1ccc(S(=O)(=O)NC(=O)NC2CCCCC2)cc1 [GLYBURIDE]	Dose-dependent effect	0.33 mg/kg			
C[C@@H](CCC1(O)O[C@H]2C[C@H]3[C@@H]4CC[C@@H]5C[C@@H](O[C@@H]6O[C@H](CO)[C@H](O)[C@H](O)[C@H]6O[C@@H]6O[C@H](CO)[C@@H](O)[C@H](O)[C@H]6O)CC[C@]5(C)[C@H]4CC[C@]3(C)[C@H]2[C@@H]1C)CO[C@@H]1O[C@H](CO)[C@@H](O)[C@H](O)[C@H]1O (stereo partly specified) [PROTOTIMOSAPONIN AIII]	Dose-dependent effect	6.62 mg/kg	73.4%	Dose-dependent effect	59.7 ng/mL
CC1=C(CC[C@H](C)CO[C@@H]2O[C@H](CO)[C@@H](O)[C@H](O)[C@H]2O)O[C@H]2C[C@H]3[C@@H]4CC[C@@H]5C[C@@H](O[C@@H]6O[C@H](CO)[C@H](O)[C@H](O)[C@H]6O[C@@H]6O[C@H](CO)[C@@H](O)[C@H](O)[C@H]6O)CC[C@]5(C)[C@H]4CC[C@]3(C)[C@@H]12 [PSEUDOPROTOTIMOSAPONIN AIII]	Dose-dependent effect	4.33 mg/kg	82.8%		
C[C@H]1CC[C@@]2(OC1)O[C@H]1C[C@H]3[C@@H]4CC[C@@H]5C[C@@H](O[C@@H]6O[C@H](CO)[C@H](O)[C@H](O)[C@H]6O[C@@H]6O[C@H](CO)[C@@H](O)[C@H](O)[C@H]6O)CC[C@]5(C)[C@H]4CC[C@]3(C)[C@H]1[C@@H]2C [TIMOSAPONIN AIII]			64.5%		
